≈ marks a conversion by molar mass, not a printed value.
Experiments:
Type in all cases: functional
[1] = test system: Mycolicibacterium diernhoferi; assay: Antimycobacterial activity against Mycobacterium diernhoferi
Method in brief: (§1)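 Broth microdilution MIC. Purified compound given as serial 2-fold dilutions in Mueller-Hinton broth in 96-well plates. Inoculum made by scraping colonies from EBS agar plates (EBS: casein peptone 0.5%, glucose 0.5%, meat/yeast extract 0.1% each, 50 mM HEPES, pH 7.0) into EBS medium, then added to 5 × 10^5 CFU/mL. MIC taken as lowest concentration inhibiting 99% of inoculum.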

Mycolicibacterium phlei = assay: Antimycobacterial activity against Mycobacterium phlei; method in brief: as §1
[2] = test system: Mycolicibacterium smegmatis; assay: Antimycobacterial activity against Mycobacterium smegmatis; method in brief: as §1

MIC [1] [µM] | MIC (Mycolicibacterium phlei) [µM] | MIC [2] [µM] | SMILES
180 (≈ 103 µg/mL) | 180 (≈ 103 µg/mL) | 180 (≈ 103 µg/mL) | CCCCCCCCCCCCCCC(=O)N[C@H](C(=O)O[C@H]1O[C@H](CO)[C@@H](O)[C@H](O)[C@H]1NC(=O)CCC)C(C)C
180 (≈ 105 µg/mL) | 180 (≈ 105 µg/mL) | 180 (≈ 105 µg/mL) | CCCCCCC/C=C\CCCCCCC(=O)N[C@H](C(=O)O[C@H]1O[C@H](CO)[C@@H](O)[C@H](O)[C@H]1NC(=O)CCC)C(C)C
180 (≈ 97.3 µg/mL) | 180 (≈ 97.3 µg/mL) | 180 (≈ 97.3 µg/mL) | CCCCCC/C=C\C[C@@H]1CC(=O)N[C@@H](CO)C(=O)O[C@H](CCCCCCC)CC(=O)N[C@@H](CO)C(=O)O1 [SERRATAMOLIDE B]
180 (≈ 92.6 µg/mL) | 180 (≈ 92.6 µg/mL) | 180 (≈ 92.6 µg/mL) | CCCCCCC[C@@H]1CC(=O)N[C@@H](CO)C(=O)O[C@H](CCCCCCC)CC(=O)N[C@@H](CO)C(=O)O1 [SERRATAMOLIDE A]
180 (≈ 101 µg/mL) | 180 (≈ 101 µg/mL) | 180 (≈ 101 µg/mL) | CCCCCCCCCCCCCC(=O)N[C@H](C(=O)O[C@H]1O[C@H](CO)[C@@H](O)[C@H](O)[C@H]1NC(=O)CCC)C(C)C
180 (≈ 87.6 µg/mL) | 180 (≈ 87.6 µg/mL) | 180 (≈ 87.6 µg/mL) | CCCCCCC[C@@H]1CC(=O)N[C@@H](CO)C(=O)O[C@H](CCCCC)CC(=O)N[C@@H](CO)C(=O)O1 [SERRATAMOLIDE E]
180 (≈ 90.1 µg/mL) | 180 (≈ 90.1 µg/mL) | 180 (≈ 90.1 µg/mL) | CCCCCCC[C@@H]1CC(=O)N[C@@H](CO)C(=O)O[C@H](CCCCCC)CC(=O)N[C@@H](CO)C(=O)O1 [SERRATAMOLIDE F]
180 (≈ 95.2 µg/mL) | 180 (≈ 95.2 µg/mL) | 180 (≈ 95.2 µg/mL) | CCCCCCCC[C@@H]1CC(=O)N[C@@H](CO)C(=O)O[C@H](CCCCCCC)CC(=O)N[C@@H](CO)C(=O)O1 [SERRATAMOLIDE D]
180 (≈ 97.7 µg/mL) | 180 (≈ 97.7 µg/mL) | 180 (≈ 97.7 µg/mL) | CCCCCCCCC[C@@H]1CC(=O)N[C@@H](CO)C(=O)O[C@H](CCCCCCC)CC(=O)N[C@@H](CO)C(=O)O1 [SERRATAMOLIDE C]
